≈ marks a conversion by molar mass, not a printed value. Calls of active or inactive are those of the source. The calls are words filed in the database; no cut-off is given here.
Legend:
[1] = system: Bacillus cereus; experiment: Antimicrobial activity against Bacillus cereus at 10 ug/disk after 24 hrs by disk diffusion assay; format: functional
Procedure, shortened: (§1)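 Disc diffusion on 4 mm filter discs. Bacteria are grown overnight in LB at 28 C, then adjusted in saline to 1.0 × 10^5 cfu/ml. The suspension is mixed into top agar over peptone agar plates. Plates are incubated 24 h at 28 C, and growth-inhibition zone diameter is measured. Streptomycin and ampicillin controls are applied from a 1 mg/ml stock. Tests are done in duplicate.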

[2] = system: Micrococcus flavus; experiment: Antimicrobial activity against Micrococcus flavus at 10 ug/disk after 24 hrs by disk diffusion assay; format: functional; details: for zone of inhibition at 10 µg/disc: read-out: IZ; procedure, shortened: as §1
[3] = system: Staphylococcus aureus; experiment: Antimicrobial activity against Staphylococcus aureus at 10 ug/disk after 24 hrs by disk diffusion assay; format: functional; details: for zone of inhibition at 10 µg/disc: read-out: IZ; procedure, shortened: as §1
[4] = system: Escherichia coli; experiment: Antimicrobial activity against Escherichia coli at 10 ug/disk after 24 hrs by disk diffusion assay; format: functional; procedure, shortened: as §1
[5] = system: Pseudomonas aeruginosa; experiment: Antimicrobial activity against Pseudomonas aeruginosa at 10 ug/disk after 24 hrs by disk diffusion assay; format: functional; procedure, shortened: as §1
[6] = system: Enterobacter cloacae; experiment: Antimicrobial activity against Enterobacter cloacae at 10 ug/disk after 24 hrs by disk diffusion assay; format: functional; procedure, shortened: as §1
[7] = system: Salmonella typhimurium; experiment: Antimicrobial activity against Salmonella Typhimurium at 10 ug/disk after 24 hrs by disk diffusion assay; format: functional, organism-based; details: Salmonella enterica subsp. enterica serovar Typhimurium; procedure, shortened: as §1
[8] = system: Listeria monocytogenes; experiment: Antimicrobial activity against Listeria monocytogenes at 10 ug/disk after 24 hrs by disk diffusion assay; format: functional; procedure, shortened: as §1
[9] = system: Bacillus cereus; experiment: Antimicrobial activity against Bacillus cereus at 1 umol/disk after 24 hrs by disk diffusion assay; format: functional; procedure, shortened: as §1
[10] = system: Micrococcus flavus; experiment: Antimicrobial activity against Micrococcus flavus at 1 umol/disk after 24 hrs by disk diffusion assay; format: functional; procedure, shortened: as §1
[11] = system: Staphylococcus aureus; experiment: Antimicrobial activity against Staphylococcus aureus at 1 umol/disk after 24 hrs by disk diffusion assay; format: functional; design: unit not given here; procedure, shortened: as §1
[12] = system: Escherichia coli; experiment: Antimicrobial activity against Escherichia coli at 1 umol/disk after 24 hrs by disk diffusion assay; format: functional; procedure, shortened: as §1
[13] = system: Pseudomonas aeruginosa; experiment: Antimicrobial activity against Pseudomonas aeruginosa at 1 umol/disk after 24 hrs by disk diffusion assay; format: functional; procedure, shortened: as §1
[14] = system: Enterobacter cloacae; experiment: Antimicrobial activity against Enterobacter cloacae at 1 umol/disk after 24 hrs by disk diffusion assay; format: functional; procedure, shortened: as §1
[15] = system: Salmonella typhimurium; experiment: Antimicrobial activity against Salmonella Typhimurium at 1 umol/disk after 24 hrs by disk diffusion assay; format: functional, organism-based; details: Salmonella enterica subsp. enterica serovar Typhimurium; procedure, shortened: as §1
[16] = system: Listeria monocytogenes; experiment: Antimicrobial activity against Listeria monocytogenes at 1 umol/disk after 24 hrs by disk diffusion assay; format: functional; procedure, shortened: as §1
[17] = system: Bacillus cereus; experiment: Antimicrobial activity against Bacillus cereus at 1 umol/spot after 18 hrs by TLC-bioautographic method; format: functional
Procedure, shortened: (§2)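 TLC bioautography. Samples are spotted on silica gel TLC plates, then sprayed with bacteria (1.0 × 10^5 cfu/ml) in tryptic soy broth. Plates are incubated 18 h at 37 C and sprayed with 3% aqueous p-iodonitrotetrazolium violet. After a further 3 h, growth is stopped with 70% EtOH. White zones on a pink background are scored as inhibition-zone diameter with standard errors.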

[18] = system: Micrococcus flavus; experiment: Antimicrobial activity against Micrococcus flavus at 1 umol/spot after 18 hrs by TLC-bioautographic method; format: functional; procedure, shortened: as §2
[19] = system: Staphylococcus aureus; experiment: Antimicrobial activity against Staphylococcus aureus at 1 umol/spot after 18 hrs by TLC-bioautographic method; format: functional; procedure, shortened: as §2
[20] = system: Escherichia coli; experiment: Antimicrobial activity against Escherichia coli at 1 umol/spot after 18 hrs by TLC-bioautographic method; format: functional; procedure, shortened: as §2
[21] = system: Pseudomonas aeruginosa; experiment: Antimicrobial activity against Pseudomonas aeruginosa at 1 umol/spot after 18 hrs by TLC-bioautographic method; format: functional; procedure, shortened: as §2
[22] = system: Enterobacter cloacae; experiment: Antimicrobial activity against Enterobacter cloacae at 1 umol/spot after 18 hrs by TLC-bioautographic method; format: functional; procedure, shortened: as §2
[23] = system: Salmonella typhimurium; experiment: Antimicrobial activity against Salmonella Typhimurium at 1 umol/spot after 18 hrs by TLC-bioautographic method; format: functional, Salmonella enterica subsp. enterica serovar Typhimurium; procedure, shortened: as §2
[24] = system: Listeria monocytogenes; experiment: Antimicrobial activity against Listeria monocytogenes at 1 umol/spot after 18 hrs by TLC-bioautographic method; format: functional; procedure, shortened: as §2
[25] = system: Bacillus cereus; experiment: Antimicrobial activity against Bacillus cereus after 24 hrs by microdilution technique; format: functional
Procedure, shortened: (§3)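 Broth microdilution in LB medium. Inoculum is 1.0 × 10^4 cfu per well, from a saline-adjusted suspension of 1.0 × 10^5 cfu/ml. Compounds are dissolved in DMSO. Incubated 24 h at 28 C. MIC is the lowest concentration with no visible growth under a binocular microscope. MBC is read by subculture into fresh broth for 72 h, with no growth taken as 99.5% kill. OD is read at 655 nm.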

[26] = system: Micrococcus flavus; experiment: Antimicrobial activity against Micrococcus flavus after 24 hrs by microdilution technique; format: functional; procedure, shortened: as §3
[27] = system: Staphylococcus aureus; experiment: Antimicrobial activity against Staphylococcus aureus after 24 hrs by microdilution technique; format: functional; procedure, shortened: as §3
[28] = system: Escherichia coli; experiment: Antimicrobial activity against Escherichia coli after 24 hrs by microdilution technique; format: functional; procedure, shortened: as §3
[29] = system: Pseudomonas aeruginosa; experiment: Antimicrobial activity against Pseudomonas aeruginosa after 24 hrs by microdilution technique; format: functional; procedure, shortened: as §3
[30] = system: Enterobacter cloacae; experiment: Antimicrobial activity against Enterobacter cloacae after 24 hrs by microdilution technique; format: functional; procedure, shortened: as §3
[31] = system: Salmonella typhimurium; experiment: Antimicrobial activity against Salmonella Typhimurium after 24 hrs by microdilution technique; format: functional, Salmonella enterica subsp. enterica serovar Typhimurium; details: Salmonella enterica; procedure, shortened: as §3
[32] = system: Listeria monocytogenes; experiment: Antimicrobial activity against Listeria monocytogenes after 24 hrs by microdilution technique; format: functional; procedure, shortened: as §3

| SMILES | inhibition zone (IZ) [1] | inhibition zone (IZ) [5] | inhibition zone (IZ) [6] | inhibition zone (IZ) [7] | inhibition zone (IZ) [8] | inhibition zone (IZ) [9] | inhibition zone (IZ) [10] | inhibition zone (IZ) [11] | inhibition zone (IZ) [12] | inhibition zone (IZ) [13] | inhibition zone (IZ) [14] | inhibition zone (IZ) [15] | inhibition zone (IZ) [16] | inhibition zone (IZ) [17] | inhibition zone (IZ) [18] | inhibition zone (IZ) [19] | inhibition zone (IZ) [20] | inhibition zone (IZ) [21] | inhibition zone (IZ) [22] | inhibition zone (IZ) [23] | further results |
| --- | --- | --- | --- | --- | --- | --- | --- | --- | --- | --- | --- | --- | --- | --- | --- | --- | --- | --- | --- | --- | --- |
| N#Cc1c(-c2ccco2)cc(-c2ccc(Nc3nc(Nc4ccccc4)nc(Nc4ccccc4)n3)cc2)nc1N | inactive | inactive | inactive | inactive | inactive | inactive | inactive | 0.03 | inactive | inactive | inactive | inactive | inactive | inactive | inactive | inactive | inactive | inactive | 0.09 millimeter | 0.07 millimeter | inhibition zone (IZ) [2]: inactive; zone of inhibition at 10 µg/disc [3]: 6 mm; inhibition zone (IZ) [4]: inactive; inhibition zone (IZ) [24]: 0.08 millimeter; MBC [25]: 186 µM (≈ 100 µg/mL); MIC [25]: 93 µM (≈ 50 µg/mL); MBC [26]: 186 µM (≈ 100 µg/mL); MIC [26]: 93 µM (≈ 50 µg/mL); MBC [27]: 372 µM (≈ 200 µg/mL); MIC [27]: 186 µM (≈ 100 µg/mL); MBC [28]: 186 µM (≈ 100 µg/mL); MIC [28]: 93 µM (≈ 50 µg/mL); MBC [29]: 744 µM (≈ 400 µg/mL); MIC [29]: 372 µM (≈ 200 µg/mL); MBC [30]: 372 µM (≈ 200 µg/mL); MIC [30]: 186 µM (≈ 100 µg/mL); MBC [31]: 372 µM (≈ 200 µg/mL); MIC [31]: 186 µM (≈ 100 µg/mL); MBC [32]: 744 µM (≈ 400 µg/mL); MIC [32]: 372 µM (≈ 200 µg/mL) |
| N#Cc1c(-c2ccc(Cl)cc2)cc(-c2ccc(Nc3nc(Nc4ccccc4)nc(Nc4ccccc4)n3)cc2)nc1N | inactive | inactive | inactive | inactive | inactive | inactive | 0.04 millimeter | inactive | 0.04 millimeter | inactive | inactive | inactive | inactive | inactive | 0.07 millimeter | inactive | 0.09 millimeter | 0.09 millimeter | 0.08 millimeter | 0.08 millimeter | zone of inhibition at 10 µg/disc [2]: 7 mm; inhibition zone (IZ) [3]: inactive; zone of inhibition at 10 µg/disc ([4]; read-out: IZ): 7 mm; inhibition zone (IZ) [24]: 0.08 millimeter; MBC [25]: 344 µM (≈ 200 µg/mL); MIC [25]: 172 µM (≈ 100 µg/mL); MBC [26]: 344 µM (≈ 200 µg/mL); MIC [26]: 172 µM (≈ 100 µg/mL); MBC [27]: 344 µM (≈ 200 µg/mL); MIC [27]: 172 µM (≈ 100 µg/mL); MBC [28]: 344 µM (≈ 200 µg/mL); MIC [28]: 172 µM (≈ 100 µg/mL); MBC [29]: 688 µM (≈ 400 µg/mL); MIC [29]: 688 µM (≈ 400 µg/mL); MBC [30]: 344 µM (≈ 200 µg/mL); MIC [30]: 172 µM (≈ 100 µg/mL); MBC [31]: 344 µM (≈ 200 µg/mL); MIC [31]: 172 µM (≈ 100 µg/mL); MBC [32]: 688 µM (≈ 400 µg/mL); MIC [32]: 688 µM (≈ 400 µg/mL) |
| Nc1nc(-c2ccc(Cl)cc2)cc(-c2ccc(Nc3nc(Nc4ccccc4)nc(Nc4ccccc4)n3)cc2)n1 | inactive | inactive | inactive | inactive | inactive | inactive | 0.05 millimeter | 0.04 | inactive | inactive | inactive | inactive | inactive | 0.09 millimeter | 0.07 millimeter | 0.04 millimeter | 0.08 millimeter | inactive | inactive | 0.07 millimeter | zone of inhibition at 10 µg/disc [2]: 9 mm; zone of inhibition at 10 µg/disc [3]: 7 mm; inhibition zone (IZ) [4]: inactive; inhibition zone (IZ) [24]: 0.08 millimeter; MBC [25]: 179 µM (≈ 99.9 µg/mL); MIC [25]: 89.5 µM (≈ 49.9 µg/mL); MBC [26]: 358 µM (≈ 200 µg/mL); MIC [26]: 179 µM (≈ 99.9 µg/mL); MBC [27]: 358 µM (≈ 200 µg/mL); MIC [27]: 179 µM (≈ 99.9 µg/mL); MBC [28]: 179 µM (≈ 99.9 µg/mL); MIC [28]: 89.5 µM (≈ 49.9 µg/mL); MBC [29]: 358 µM (≈ 200 µg/mL); MIC [29]: 179 µM (≈ 99.9 µg/mL); MBC [30]: 179 µM (≈ 99.9 µg/mL); MIC [30]: 89.5 µM (≈ 49.9 µg/mL); MBC [31]: 358 µM (≈ 200 µg/mL); MIC [31]: 179 µM (≈ 99.9 µg/mL); MBC [32]: 716 µM (≈ 400 µg/mL); MIC [32]: 358 µM (≈ 200 µg/mL) |

— ChEMBL document CHEMBL1154716, “Synthesis of some new S-triazine based chalcones and their derivatives as potent antimicrobial agents” (2010)
